Measurements taken from paper PMC11904594 (Current Research in Microbial Sciences, 2025).
Peptide text beside a SMILES is read from it.

Legend:
[1] = tested on: 11 bacterial strains (S. aureus, P. aeruginosa, A. baumannii, K. pneumoniae, E. coli); assay: Antimicrobial activity screening, summary over groups of strains; assay type: cell-based; conditions: 50 µg/ml screen
A. baumannii ATCC 19606 = assay: Antimicrobial activity screening; assay type: cell-based, Acinetobacter baumannii; conditions: 50 µg/ml screen
[2] = tested on: Galleria mellonella larvae; assay: In vivo toxicity in Galleria mellonella larvae; conditions: G. mellonella larvae, N=10 per group
In short: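 Sixth-instar Galleria mellonella larvae (200–300 mg) were held in sawdust at 4 °C until use. Groups of ten were injected with 10 μl of test compound, colistin or 0.9 % NaCl saline control into the second rear proleg, then kept at 30 °C.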

CC[C@H](C)[C@H](NC(=O)[C@H](CCCCN)NC(=O)[C@H](CCCCN)NC(=O)[C@H](Cc1ccccc1)NC(=O)[C@H](CC(C)C)NC(=O)[C@H](CCCCN)NC(=O)[C@H](CCCCN)NS(=O)(=O)c1ccc(C)cc1)C(=O)N[C@@H](CC(C)C)C(=O)N[C@@H](CCCCN)C(=O)N[C@@H](CCCCN)C(=O)N[C@@H](CC(C)C)C(N)=O [BP125]
growth inhibition in all strains except both K. pneumoniae and E. coli ATCC 25,922 [1]: ≥ 83%

CC[C@H](C)[C@H](NC(=O)[C@H](CCCCN)NC(=O)[C@H](CCCCN)NC(=O)[C@@H](Cc1ccccc1)NC(=O)[C@H](CC(C)C)NC(=O)[C@H](CCCCN)NC(=O)[C@@H](N)CCCCN)C(=O)N[C@@H](CC(C)C)C(=O)N[C@@H](CCCCN)C(=O)N[C@@H](Cc1ccc(O)cc1)C(=O)N[C@@H](CC(C)C)C(N)=O [BP143]
growth inhibition for all Gram-negative strains tested [1]: ≥ 83%

CC[C@H](C)[C@H](NC(=O)[C@@H](CCCCN)NC(=O)[C@H](CCCCN)NC(=O)[C@H](Cc1ccccc1)NC(=O)[C@H](CC(C)C)NC(=O)[C@H](CCCCN)NC(=O)[C@@H](N)CCCCN)C(=O)N[C@@H](CC(C)C)C(=O)N[C@@H](CCCCN)C(=O)N[C@@H](Cc1ccc(O)cc1)C(=O)N[C@@H](CC(C)C)C(N)=O [BP146]
growth reduction in all strains except P. aeruginosa ST175–1 [1]: at least 89%

CC[C@H](C)[C@H](NC(=O)[C@H](CCCCN)NC(=O)[C@H](CCCCN)NC(=O)[C@H](Cc1c[nH]cn1)NC(=O)[C@H](CC(C)C)NC(=O)[C@H](CCCCN)NC(=O)[C@H](Cc1ccccc1)NS(=O)(=O)c1ccc(C)cc1)C(=O)N[C@@H](CC(C)C)C(=O)N[C@@H](CCCCN)C(=O)N[C@H](C(=O)N[C@@H](CC(C)C)C(N)=O)C(C)C [BP275] (HELM PEPTIDE1{[Cc1ccc(S(=O)(=O)[*:2])cc1].F.K.L.H.K.K.I.L.K.V.L.[am]}$$$$V2.0)
growth inhibition against A. baumannii ATCC 19,606 (A. baumannii ATCC 19606): ≥ 93%

CCCC(=O)NCCCC[C@H](NC(=O)[C@@H](NC(=O)[C@H](CCCCN)NC(=O)[C@H](CCCCN)NC(=O)[C@@H](Cc1ccccc1)NC(=O)[C@H](CC(C)C)NC(=O)[C@H](CCCCN)NC(=O)[C@H](CCCCN)NC(C)=O)[C@@H](C)CC)C(=O)N[C@@H](CCCCN)C(=O)N[C@@H](Cc1ccc(O)cc1)C(=O)N[C@@H](CC(C)C)C(N)=O [BP474]
growth inhibition against A. baumannii ATCC 19,606 (A. baumannii ATCC 19606): ≥ 93%

Colistin
mortality after 24h ([2]; 50 µg/larvae (10 μl of 5 mg/ml), 30 °C): 50%
LD50 ([2]; 10 μl injected, viability at 48h): 5 mg/mL
